Test [1] addresses T1, Cholinesterase (Homo sapiens, UniProt P06276). Nature of the test: Inhibition of BuChE in human plasma using BTC as substrate at 10 uM preincubated with enzyme for 5 mins followed by substrate addition for 5 mins by Ellman's method relative to control. Format: cell-free. To be noted: time 10.0 min. The procedure, abridged:
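Human plasma BuChE at 0.384 U/mL final, with DTNB in 0.1 M phosphate buffer pH 8.0. Compound at 10 µM screened, preincubated 5 min at 36 °C.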
In general terms: DTNB colorimetry detects thiols as they appear.

The target in test [2] is Amyloid-beta precursor protein (Homo sapiens) (UniProt P05067). Nature of the test: Inhibition of amyloid beta (1 to 42) (unknown origin) self aggregation at 10 uM incubated for 24 to 48 hrs by Thioflavin-T based fluorometric assay. The following applies: time lower […], time upper 48.0 hrs.
Test [3] concerns the target 5-hydroxytryptamine receptor 6 (Homo sapiens, UniProt P50406). Nature of the test: Displacement of [3H]LSD from human 5HT6 receptor expressed in CHO-K1 membrane incubated for 60 mins by solid scintillation counting analysis. It counts as cell membranes. A general note: In a radioligand displacement assay an active substance lowers the binding of a labelled ligand.
The target of test [4] is Cholinesterase (Equus caballus, UniProt P81908). Nature of the test: Inhibition of equine serum BuChE using BTC as substrate preincubated with enzyme for 5 mins followed by substrate addition for 5 mins by Ellman's method. Format: cell-free.
Test [5] has as its target T1, Cholinesterase. Nature of the test: Inhibition of BuChE in human plasma using BTC as substrate preincubated with enzyme for 5 mins followed by substrate addition for 5 mins by Ellman's method. Format: cell-free. The procedure, abridged:
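Human plasma BuChE at 0.384 U/mL final, with DTNB in 0.1 M phosphate pH 8.0. […] BTC solution (0.00375 M) added; A412 after 5 min. Run in triplicate; IC50 from nonlinear regression of residual activity versus concentration.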

SMILES strings stand for the structures.

T1 sequence (P06276 whole entry): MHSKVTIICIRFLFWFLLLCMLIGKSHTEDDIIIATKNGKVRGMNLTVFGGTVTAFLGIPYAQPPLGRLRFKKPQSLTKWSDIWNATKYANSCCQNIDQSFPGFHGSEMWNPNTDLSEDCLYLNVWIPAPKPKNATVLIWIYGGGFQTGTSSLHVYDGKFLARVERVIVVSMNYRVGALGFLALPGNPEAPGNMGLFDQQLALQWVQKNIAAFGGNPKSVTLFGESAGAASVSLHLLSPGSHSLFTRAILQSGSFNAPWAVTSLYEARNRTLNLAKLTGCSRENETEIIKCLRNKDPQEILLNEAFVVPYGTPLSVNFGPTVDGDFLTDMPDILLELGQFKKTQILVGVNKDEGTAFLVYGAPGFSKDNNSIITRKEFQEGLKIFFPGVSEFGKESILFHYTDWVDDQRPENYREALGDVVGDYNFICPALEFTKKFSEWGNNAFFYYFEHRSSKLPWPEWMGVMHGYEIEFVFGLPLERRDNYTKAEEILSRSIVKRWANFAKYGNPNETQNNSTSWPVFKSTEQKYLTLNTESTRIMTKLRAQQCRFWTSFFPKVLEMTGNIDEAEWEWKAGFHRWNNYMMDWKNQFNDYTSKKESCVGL
5-hydroxytryptamine receptor 6, sequence (P50406 whole entry): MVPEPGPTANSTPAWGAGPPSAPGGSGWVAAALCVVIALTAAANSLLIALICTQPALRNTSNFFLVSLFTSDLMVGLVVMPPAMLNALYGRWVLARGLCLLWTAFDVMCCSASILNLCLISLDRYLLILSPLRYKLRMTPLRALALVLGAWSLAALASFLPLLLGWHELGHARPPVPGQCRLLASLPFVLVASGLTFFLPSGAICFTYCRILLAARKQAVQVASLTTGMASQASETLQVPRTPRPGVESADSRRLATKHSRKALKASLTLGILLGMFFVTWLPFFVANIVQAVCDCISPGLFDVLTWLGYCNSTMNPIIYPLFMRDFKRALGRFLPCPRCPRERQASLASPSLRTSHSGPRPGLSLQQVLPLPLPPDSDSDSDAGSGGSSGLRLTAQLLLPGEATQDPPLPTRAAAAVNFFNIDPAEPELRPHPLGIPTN
Amyloid-beta precursor protein (Homo sapiens), sequence (P05067 whole entry): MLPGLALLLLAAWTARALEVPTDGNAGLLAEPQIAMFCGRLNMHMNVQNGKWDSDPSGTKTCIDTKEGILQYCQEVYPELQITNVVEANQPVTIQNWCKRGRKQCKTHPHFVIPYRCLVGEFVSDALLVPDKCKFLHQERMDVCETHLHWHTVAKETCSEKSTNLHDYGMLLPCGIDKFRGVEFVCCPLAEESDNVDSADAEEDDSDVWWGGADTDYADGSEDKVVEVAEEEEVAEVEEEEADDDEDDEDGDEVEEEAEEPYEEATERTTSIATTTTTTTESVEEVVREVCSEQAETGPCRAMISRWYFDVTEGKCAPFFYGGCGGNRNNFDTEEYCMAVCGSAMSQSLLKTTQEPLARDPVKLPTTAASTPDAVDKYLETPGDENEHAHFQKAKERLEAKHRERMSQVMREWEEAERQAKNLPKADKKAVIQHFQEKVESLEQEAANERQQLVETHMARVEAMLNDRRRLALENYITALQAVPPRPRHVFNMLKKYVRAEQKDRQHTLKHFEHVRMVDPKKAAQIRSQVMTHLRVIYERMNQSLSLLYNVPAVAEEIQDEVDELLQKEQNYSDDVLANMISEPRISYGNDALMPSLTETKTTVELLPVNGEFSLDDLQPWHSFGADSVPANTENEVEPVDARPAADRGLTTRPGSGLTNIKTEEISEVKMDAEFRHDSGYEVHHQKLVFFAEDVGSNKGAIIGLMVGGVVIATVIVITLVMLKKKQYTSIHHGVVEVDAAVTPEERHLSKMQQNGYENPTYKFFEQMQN
Cholinesterase (Equus caballus, UniProt P81908), sequence (P81908 whole entry): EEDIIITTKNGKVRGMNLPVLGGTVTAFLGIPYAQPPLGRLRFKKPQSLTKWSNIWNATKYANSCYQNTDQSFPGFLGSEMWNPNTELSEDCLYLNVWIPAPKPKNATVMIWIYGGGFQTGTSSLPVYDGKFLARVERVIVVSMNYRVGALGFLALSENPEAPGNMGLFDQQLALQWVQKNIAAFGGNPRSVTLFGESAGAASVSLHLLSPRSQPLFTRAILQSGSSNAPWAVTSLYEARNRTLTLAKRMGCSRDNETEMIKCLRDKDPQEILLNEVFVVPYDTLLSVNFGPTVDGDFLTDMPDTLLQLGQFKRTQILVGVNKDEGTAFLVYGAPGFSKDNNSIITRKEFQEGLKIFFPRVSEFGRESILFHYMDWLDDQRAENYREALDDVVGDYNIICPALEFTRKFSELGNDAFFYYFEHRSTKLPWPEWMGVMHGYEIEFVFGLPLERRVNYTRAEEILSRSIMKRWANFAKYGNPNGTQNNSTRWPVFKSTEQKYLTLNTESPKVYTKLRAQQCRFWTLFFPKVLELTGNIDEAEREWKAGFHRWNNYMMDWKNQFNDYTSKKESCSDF

With `Cc1cccc(CNCCOc2cccc3c2CCN3Cc2ccccc2)c1`, the inhibition against Cholinesterase [1] was less than 50%; in test [2], 72.6%. Besides, in test [3], the affinity corresponds to a Ki of 1470 nM. At Cholinesterase [4], this compound came in with an IC50 of 1260 nM.
As for `O=S(=O)(c1ccccc1)n1ccc2c(OCCNCc3ccccn3)cccc21`, the inhibition on Cholinesterase [1] is less than 50%; in test [2], less than 20%. Further, affinity in test [3] was put at a Ki of 0.4 nM. The compound further gave an IC50 against Cholinesterase [4] of 1290 nM.
For `O=S(=O)(c1ccccc1)n1ccc2c(OCCNCc3ccc(Cl)cc3)cccc21`, in that order: less than 50%, less than 20%, 16 nM and 1320 nM.
The compound `O=S(=O)(c1ccccc1)N1CCc2c(OCCNCc3ccccc3)cccc21` registered an IC50 against Cholinesterase [4] of 1320 nM.
`CC(=O)Nc1ccc(CNCCOc2cccc3c2ccn3S(=O)(=O)c2ccccc2)cc1`: the inhibition is less than 50% against Cholinesterase [1] and less than 20% in test [2]. The same compound yielded a Ki in test [3] of 0.3 nM. Further, it took 3800 nM to reach half-maximal inhibition against Cholinesterase [4] (IC50).
Take `CC(C)(C)OC(=O)N1CCCC(CNCCOc2cccc3c2CCN3S(=O)(=O)c2ccccc2)C1` (stereo unspecified): the IC50 on Cholinesterase [5] turned out to be 1360 nM; at Cholinesterase [4], 201 nM.
`COc1ccc(NS(=O)(=O)c2ccc(I)cc2)cc1N1CCN(C)CC1`: the inhibition against Cholinesterase [1] was less than 50%.
For `CCOc1cccc(CNCCOc2cccc3c2ccn3S(=O)(=O)c2ccccc2)c1`, the inhibition at Cholinesterase [1] was less than 50%; in test [2], less than 20%. Besides, the affinity in test [3], expressed as Ki, was 3 nM. For the same compound, the IC50 on Cholinesterase [4] worked out at 2410 nM.
Regarding `CC(=O)Oc1ccc(CNCCOc2cccc3c2CCN3S(=O)(=O)c2ccccc2)cc1`, the inhibition was less than 50% against Cholinesterase [1] and less than 20% in test [2]. Besides, in test [3], the Ki was determined as 70 nM. Further, on Cholinesterase [4], half-maximal inhibition (IC50) required 660 nM.
As for `O=S(=O)(c1ccccc1)n1ccc2c(OCCNCc3ccc4c(c3)OCCO4)cccc21`, the inhibition on Cholinesterase [1] is less than 50%; in test [2], less than 20%. Moreover, the Ki in test [3] was 0.5 nM. At Cholinesterase [4], the IC50 worked out at 2170 nM.
Regarding `CNCCOc1cccc2c1ccn2S(=O)(=O)c1ccccc1`, the inhibition against Cholinesterase [1] is less than 50%; in test [2] it was less than 20%. The same compound had a Ki in test [3] of 1.6 nM.
Turning to `c1ccc(CNCCOc2cccc3c2CCN3Cc2ccccc2)cc1`, the inhibition against Cholinesterase [1] was less than 50%; in test [2], 72.5%. This compound also had a Ki in test [3] of 389 nM. The same compound returned an IC50 against Cholinesterase [4] of 997 nM.
As for `O=S(=O)(c1ccccc1)n1ccc2c(OCCNCC3CC3)cccc21`, the inhibition against Cholinesterase [1] was less than 50%; in test [2], less than 20%. In test [3], the affinity, expressed as Ki, was 2.7 nM. The same compound gave an IC50 on Cholinesterase [4] of 2220 nM.
For `Cc1cccc(CNCCOc2cccc3c2CCN3S(=O)(=O)c2ccccc2)c1`, in that order: less than 50%, less than 20%, 12 nM and 2300 nM.
`O=S(=O)(c1ccccc1)n1ccc2c(OCCNCc3ccccc3Cl)cccc21`: the IC50 on Cholinesterase [5] amounted to 10500 nM; against Cholinesterase [4] it was 881 nM.
At Cholinesterase [4], `O=S(=O)(c1cccc2ccccc12)n1ccc2c(OCCNCc3ccccc3)cccc21` returned an IC50 of 401 nM.
Regarding `O=[N+]([O-])c1ccc(CNCCOc2cccc3c2ccn3S(=O)(=O)c2ccccc2)cc1`, the inhibition against Cholinesterase [1] was less than 50%; in test [2] it was 35.1%. Also, the affinity in test [3], expressed as Ki, was 22 nM. Besides, the IC50 against Cholinesterase [4] worked out at 18300 nM.
For `CC(C)(C)OC(=O)N1CCCC(CNCCOc2cccc3c2CC(=O)N3Cc2ccccc2)C1` (stereo unspecified), in that order: less than 50%, 65.2%, 146 nM and 1080 nM.
The compound `O=S(=O)(c1ccccc1)n1ccc2c(OCCNCc3cc(Cl)cc(Cl)c3)cccc21` gave an IC50 against Cholinesterase [4] of 414 nM.
For `O=S(=O)(c1ccccc1)n1ccc2c(OCCNCc3cccc(C(F)(F)F)c3)cccc21`, the inhibition on Cholinesterase [1] was less than 50%; in test [2], less than 20%. Further, in test [3], the inhibitory constant (Ki) came out at 4 nM. The same compound showed an IC50 on Cholinesterase [4] of 2200 nM.
The corresponding values for `CN(CCOc1cccc2c1ccn2S(=O)(=O)c1ccccc1)Cc1ccccc1` are less than 50%, less than 20%, 27 nM and 1420 nM.
The corresponding values for `CC(C)(C)OC(=O)N1CCC(CNCCOc2cccc3c2ccn3S(=O)(=O)c2ccccc2)CC1` are less than 50%, 69.7%, 7 nM and 4820 nM.
On to `Cc1cccc(CNCCOc2cccc3c2ccn3S(=O)(=O)c2ccccc2)c1`, for which the IC50 against Cholinesterase [5] was 2820 nM; on Cholinesterase [4] it was 401 nM.
For the compound `CN(C)c1cccc(CNCCOc2cccc3c2ccn3S(=O)(=O)c2ccccc2)c1`, the results for the inhibition (at Cholinesterase [1]; in test [2]) were less than 50% and less than 20%, respectively. In addition, the Ki in test [3] turned out to be 6 nM. In addition, on Cholinesterase [4], 894 nM corresponded to half-maximal inhibition (IC50).
On to `O=S(=O)(c1ccccc1)n1ccc2c(OCCNCc3ccncc3)cccc21`, for which the inhibition is less than 50% on Cholinesterase [1] and less than 20% in test [2]. The affinity in test [3] corresponds to a Ki of 3 nM.
As for `CCOc1ccc(CNCCOc2cccc3c2ccn3S(=O)(=O)c2ccccc2)cc1`, the results for the inhibition (on Cholinesterase [1]; in test [2]) were less than 50% and less than 20%, respectively. In addition, the Ki in test [3] was 13 nM. 3300 nM corresponded to half-maximal inhibition against Cholinesterase [4] (IC50).
For `O=S(=O)(c1ccccc1)n1ccc2c(OCCNCc3ccc(F)cc3)cccc21`, in that order: less than 50%, 40.5%, 6 nM and 985 nM.
The corresponding values for `c1ccc(CNCCOc2cccc3c2ccn3Cc2ccccc2)cc1` are less than 50%, 71.3%, 232 nM and 626 nM.
Consider `O=S(=O)(c1ccccc1)n1ccc2c(OCCNCC3CCCC3)cccc21`, for which the IC50 against Cholinesterase [5] was determined as 1360 nM; against Cholinesterase [4] it was 269 nM.
Regarding `CC(=O)Oc1cccc(CNCCOc2cccc3c2ccn3S(=O)(=O)c2ccccc2)c1`, the results for the IC50 against Cholinesterase [5] and against Cholinesterase [4] were 5620 nM and 474 nM, respectively.
For `O=S(=O)(c1ccccc1)n1ccc2c(OCCNCC3CCCNC3)cccc21` (stereo unspecified), the results for the inhibition (against Cholinesterase [1]; in test [2]) were less than 50% and 27.3%, respectively. Moreover, the Ki in test [3] turned out to be 75 nM. Moreover, half-maximal inhibition on Cholinesterase [4] (IC50) was put at 2260 nM.
In the case of `Cc1cccc(CNCCOc2cccc3c2ccn3S(=O)(=O)c2cccc3ccccc23)c1`, the inhibition against Cholinesterase [1] is less than 50%; in test [2] it was 23.6%. Also, in test [3], the inhibition constant Ki was determined as 12 nM. In addition, at Cholinesterase [4], the IC50 is 148 nM.
For `COc1cccc(CNCCOc2cccc3c2ccn3S(=O)(=O)c2ccccc2)c1`, the inhibition on Cholinesterase [1] is less than 50%; in test [2], 27.6%. Besides, the Ki in test [3] stood at 3.6 nM. Also, the IC50 against Cholinesterase [4] turned out to be 1660 nM.
With `CC(C)(C)OC(=O)N1CCCC(CNCCOc2cccc3c2ccn3S(=O)(=O)c2cccc3ccccc23)C1` (stereo unspecified), on Cholinesterase [4], the IC50 worked out at 5.8 nM.
At Cholinesterase [1], `Cc1cccc(CNCCOc2cccc3c2ccn3Cc2ccccc2)c1` registered an inhibition of less than 50%. The affinity in test [3] corresponds to a Ki of 293 nM. At Cholinesterase [4], this compound came in with an IC50 of 958 nM.
Regarding `O=S(=O)(c1ccccc1)n1ccc2c(N3CCN(Cc4ccccc4)CC3)cccc21`, the inhibition against Cholinesterase [1] is less than 50%; in test [2], less than 20%. Besides, the Ki in test [3] amounted to 60 nM.
In the case of `O=S(=O)(c1ccccc1)n1ccc2c(OCCNCc3cccc(Cl)c3)cccc21`, the inhibition against Cholinesterase [1] was greater than 50%; in test [2], less than 20%. The IC50 against Cholinesterase [5] amounted to 11800 nM; at Cholinesterase [4] it was 580 nM. Moreover, in test [3], the Ki was 5 nM.
Regarding `CN(C)c1ccc(CNCCOc2cccc3c2ccn3S(=O)(=O)c2ccccc2)cc1`, the inhibition on Cholinesterase [1] is less than 50%; in test [2], less than 20%. For the same compound, in test [3], the Ki stood at 3.5 nM. Also, the 50% inhibitory concentration (IC50) on Cholinesterase [4] was 3080 nM.
Take `CC(C)(C)OC(=O)N1CCCC(CNCCOc2cccc3c2[nH]c(=O)n3Cc2ccccc2)C1` (stereo unspecified): the inhibition against Cholinesterase [1] was less than 50%; in test [2], 43.9%. Also, the affinity in test [3], expressed as Ki, was 155 nM. The compound also returned an IC50 on Cholinesterase [4] of 467 nM.
In the case of `CC(=O)Oc1ccc(CNCCOc2cccc3c2ccn3S(=O)(=O)c2cccc3ccccc23)cc1`, the inhibition at Cholinesterase [1] is less than 50%; in test [2], less than 20%. The Ki in test [3] was determined as 24 nM. Also, the IC50 on Cholinesterase [4] amounted to 261 nM.
For `COc1ccc(CNCCOc2cccc3c2ccn3S(=O)(=O)c2ccccc2)cc1OC`, in that order: less than 50%, 36.8%, 0.5 nM and 3320 nM.
The corresponding values for `COc1ccc(CNCCOc2cccc3c2ccn3S(=O)(=O)c2ccccc2)cc1` are less than 50%, 54.2%, 1.4 nM and 1330 nM.
The corresponding values for `Cc1ccc(CNCCOc2cccc3c2ccn3S(=O)(=O)c2ccccc2)o1` are less than 50%, less than 20%, 3 nM and 3000 nM.
`CSc1ccc2c(c1)C(N1CCN(C)CC1)Cc1ccccc1S2` (stereo unspecified): the inhibition against Cholinesterase [1] is less than 50%.
For `COC(=O)c1ccc(CNCCOc2cccc3c2ccn3S(=O)(=O)c2ccccc2)cc1`, the inhibition on Cholinesterase [1] was less than 50%; in test [2], less than 20%. For the same compound, in test [3], the Ki is 13 nM. Further, the IC50 against Cholinesterase [4] is 14300 nM.
`CC(=O)Oc1ccc(CNCCOc2cccc3c2ccn3S(=O)(=O)c2ccccc2)cc1`: the IC50 was 1920 nM against Cholinesterase [5] and 228 nM at Cholinesterase [4].

The term inhibition denotes the percentage by which the read-out fell short of the control. As usually defined, the Ki is the equilibrium dissociation constant of an inhibitor or competing ligand from its target. Read a low Ki as tighter binding. Usually IC50 stands for the concentration at which inhibition is half-maximal. Read a low IC50 as greater potency in that assay.

(Values after ChEMBL document CHEMBL4828761, “Development and crystallography-aided SAR studies of multifunctional BuChE inhibitors and 5-HT6R antagonists with β-amyloid anti-aggregation properties” (Eur J Med Chem, 2021).)
